Results taken from ChEMBL document CHEMBL1158534, “Antimicrobial activity of tryptanthrins in Escherichia coli” (J Med Chem, 2010).
Values after ≈ are worked out from the molar mass of the structure shown. Active and inactive are the calls of the source. The rule behind the calls is not given here.

What was measured:
Escherichia coli [1] = assay: Antibacterial activity against Escherichia coli AS19 at 10 ug/ml after 3 days in presence of M9 buffer; assay type: functional, organism-based
Summary of the method: (§1)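 Overnight LB culture of AS19 (pBRF14C) diluted to 10⁵-10⁶ cells/mL in M9 buffer (NH4Cl, Na2HPO4, KH2PO4); tryptanthrins at final 0.05-10 μg/mL (0.2-40 μM), 37 °C up to 72 h. Samples at ~12 h intervals plated on LB + ampicillin, counted after 24 h; surviving fraction relative to untreated M9 cells; duplicate samples, 4-8 repetitions.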

Escherichia coli [2] = assay: Antibacterial activity against Escherichia coli AS19 after 4 hrs; assay type: functional; settings: AS19, 4 h
Escherichia coli [3] = assay: Antibacterial activity against Escherichia coli AS19 at 0.6 to 2 ug/ml; assay type: functional, organism-based
Escherichia coli [4] = assay: Antibacterial activity against Escherichia coli AS19 assessed as growth inhibition at 10 ug/ml after 4 hrs; assay type: functional, organism-based
Escherichia coli [5] = assay: Antibacterial activity against Escherichia coli AS19 in presence of 360 nm light; assay type: functional, organism-based
Escherichia coli [6] = assay: Antibacterial activity against Escherichia coli AS19 assessed as cell viability at 10 ug/ml after 20 to 24 hrs; assay type: functional
Summary of the method: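 LB growth assay with AS19 (pBRF14C) at 37 °C with shaking; after 20-24 h exposure, dilutions in M9 buffer plated (200-400 cells) on LB + 30 μg/mL ampicillin, colonies counted after 24 h at 37 °C; viability = treated cells/mL divided by untreated cells/mL.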

Escherichia coli [7] = assay: Antibacterial activity against Escherichia coli AS19 at 0.01 ug/ml; assay type: functional, organism-based
Escherichia coli [8] = assay: Antibacterial activity against Escherichia coli AS19 at 2.5 to 20 ug/ml after 4 hrs; assay type: functional, organism-based
Escherichia coli [9] = assay: Antibacterial activity against Escherichia coli AS19 at 1 ug/ml after 4 hrs; assay type: functional, organism-based
Escherichia coli [10] = assay: Antibacterial activity against Escherichia coli AS19 at 0.1 ug/ml; assay type: functional, organism-based
Escherichia coli [11] = assay: Mutagenic activity in Escherichia coli assessed as induction of frame shift mutation
Escherichia coli [12] = assay: Antibacterial activity against Escherichia coli AS19 at 0.5 to 10 ug/ml after 3 days in presence of M9 buffer; assay type: functional, organism-based; settings: 0.05 to 10 ug/ml, in the assay text read “0.05 to 10 ug/ml” for “0.5 to 10 ug/ml”; summary of the method: as §1
[13] = biological target: T1, DNA topoisomerase 1 (Homo sapiens) (UniProt P11387); assay: Inhibition of human topoisomerase 1-mediated relaxation of circular DNA
T1 sequence (whole entry): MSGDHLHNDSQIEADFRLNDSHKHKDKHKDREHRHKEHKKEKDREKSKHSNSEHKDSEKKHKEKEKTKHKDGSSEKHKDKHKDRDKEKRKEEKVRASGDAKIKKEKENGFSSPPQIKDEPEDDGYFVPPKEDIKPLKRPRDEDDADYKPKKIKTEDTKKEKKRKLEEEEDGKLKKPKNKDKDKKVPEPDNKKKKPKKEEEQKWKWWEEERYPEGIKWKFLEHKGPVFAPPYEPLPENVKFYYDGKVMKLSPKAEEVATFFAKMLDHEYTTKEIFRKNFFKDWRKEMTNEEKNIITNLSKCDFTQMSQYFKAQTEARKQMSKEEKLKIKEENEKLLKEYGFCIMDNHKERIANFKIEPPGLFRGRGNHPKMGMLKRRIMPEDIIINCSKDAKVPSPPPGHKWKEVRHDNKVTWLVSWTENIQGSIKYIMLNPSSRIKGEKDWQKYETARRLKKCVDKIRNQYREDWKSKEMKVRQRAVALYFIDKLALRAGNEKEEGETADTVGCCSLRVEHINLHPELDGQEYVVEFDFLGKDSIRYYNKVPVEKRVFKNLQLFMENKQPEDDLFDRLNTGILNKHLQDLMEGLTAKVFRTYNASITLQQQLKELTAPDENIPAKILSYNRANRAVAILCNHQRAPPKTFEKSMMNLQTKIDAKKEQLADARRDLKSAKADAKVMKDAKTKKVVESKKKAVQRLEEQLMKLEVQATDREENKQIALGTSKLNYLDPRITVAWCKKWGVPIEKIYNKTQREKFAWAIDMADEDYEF
Summary of the method: (§2)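 Relaxation assay: 0.25 μg pGEM-3Z (2743 bp, CsCl-purified) with 1 U human topoisomerase I in 10 mM Tris pH 7.9, 150 mM NaCl, 0.1 mM spermidine, 5% glycerol, tryptanthrin 10-100 μg/mL, 2 h 37 °C (or pre-relaxed 1 h, then drug 1-2 h). Stopped with sarkosyl; 1.5% agarose ± 2 μg/mL chloroquine, 50 V 3-4 h, ethidium stain; drugs bound = (Ldrug−Lo)×360°/28°.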

Escherichia coli [14] = assay: Antibacterial activity against Escherichia coli AS19 at 0.4 ug/ml after 3 days in presence of M9 buffer; assay type: functional, organism-based; summary of the method: as §1
[15] = biological target: T1, DNA topoisomerase 1 (Homo sapiens); assay: Inhibition of human topoisomerase 1-mediated relaxation of circular DNA at 100 ug/ml; summary of the method: as §2

Row | Compound | Activity (Escherichia coli [1]) | GI50 (Escherichia coli [2]) | growth inhibition (GI) (Escherichia coli [4]) | Activity (Escherichia coli [5]) | also measured
1 | O=C1c2ccccc2-n2c1nc1nccnc1c2=O | Active | 1.5 µg/mL (≈ 5.99 µM) | Active | Active | Activity (Escherichia coli [3]): Active
2 | O=C1c2ccccc2-n2c1nc1ccccc1c2=O [TRYPTANTHRIN] | – | 2.25 µg/mL (≈ 9.06 µM) | Active | – | –
3 | O=C1c2cc(F)ccc2-n2c1nc1ncccc1c2=O | Active | 0.6 µg/mL (≈ 2.25 µM) | Active | – | Activity (Escherichia coli [6]): 15%; Activity (Escherichia coli [7]): inactive; Activity (Escherichia coli [8]): Active; Activity (Escherichia coli [9]): Active; Activity (Escherichia coli [10]): inactive; fold change (FC) (Escherichia coli [11]): 4
4 | O=C1c2ccccc2-n2c1nc1ncccc1c2=O | Active | 1.3 µg/mL (≈ 5.22 µM) | Active | – | Activity (Escherichia coli [12]): Active; inhibition [13]: inactive; fold change (FC) (Escherichia coli [11]): 22
5 | O=C1c2cc(Br)ccc2-n2c1nc1ccccc1c2=O | – | – | – | – | Activity (Escherichia coli [14]): Active
6 | O=c1c2ccccc2nc2n1-c1ccc(F)cc1/C2=N\O | Active | – | – | inactive | –
7 | O=C1c2cc([N+](=O)[O-])ccc2-n2c1nc1ccccc1c2=O | – | 0.6 µg/mL (≈ 2.05 µM) | Active | – | inhibition [15]: inactive
8 | O=Nc1c2ccccc2n2c(O)c3ccccc3nc12 | – | – | – | inactive | –
9 | O=C1c2cc(F)ccc2-n2c1nc1ccccc1c2=O | – | – | – | – | Activity (Escherichia coli [14]): Active
10 | O=c1c2cccnc2nc2n1-c1ccccc1/C2=N\O | – | – | – | inactive | –
